Data: ChEMBL document CHEMBL3797027, “Potent anti-proliferative actions of a non-diuretic glucosamine derivative of ethacrynic acid” (Bioorg Med Chem Lett, 2016)
Activity calls are given as the source filed them. The rule behind the calls is not given here.

How the values were obtained:
[1] = biological target: Glutathione S-transferase P (Homo sapiens) (UniProt P09211); test: Inhibition of GSTP1 in human HCT116 cells assessed as reduction in GST-pi activity at 50 uM pre-incubated for 3 hrs followed by chlorodinitrobenzene and reduced glutathione addition by photometric assay; details: HCT-116
MDA-MB-231 [2] = test: Induction of cell cycle arrest in p53 mutant expressing human MDA-MB-231 cells assessed as accumulation at G2/M phase incubated for 24 hrs by propidium iodide staining based flow cytometry; format: functional
[3] = Cytotoxic activity against human GBM10 cells assessed as inhibition of cell proliferation incubated for 72 hrs by MTT assay; format: functional, cell-based; details: GBM10, 72 h
Outline: (§1)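 MTT cell survival assay. IC50 is the concentration that inhibits tumour cell proliferation by 50%, read from cell survival curves. Values are given as mean ± SD of three independent experiments.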

[4] = Potency index, ratio of IC50 for ethacrynic acid to IC50 for test compound for cytotoxic activity against human HCT116 cells assessed as inhibition of cell proliferation incubated for 72 hrs by MTT assay; format: functional, HCT-116
Outline: (§2)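 Index is the reference IC50 divided by the test IC50. Both IC50s were taken from MTT cell survival curves, each as mean ± SD of three independent experiments.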

Mus musculus [5] = test: Toxicity in mouse assessed as induction of tremors at 120 mg/kg/week for 2 weeks; format: organism-based; details: in vivo, 336 h
[6] = biological target: Glutathione S-transferase P (Homo sapiens) (UniProt P09211); test: Inhibition of GSTP1 in human HCT116 cells assessed as reduction in GST-pi activity pre-incubated for 3 hrs followed by chlorodinitrobenzene and reduced glutathione addition by photometric assay; details: HCT-116
HCT-116 [7] = test: Reduction in cellular total thiol levels in human HCT116 cells at 40 uM incubated for 3 hrs by Ellman's reagent based assay; format: functional
Outline: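 Cells exposed to 0–40 µM compound for 3 h, then trypsinized. Total thiols in cell extracts were quantified with Ellman's reagent.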

NCI-H1299 [8] = test: Increase in p21'cip1 protein expression in p53 deficient human H1299 cells at 10 to 40 uM by Western blot method; format: functional, cell-based
Outline: (§3)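 H1299 (p53-null), HCT116 (p53 wild type) and MDA-MB-231 (p53 mutant) cells were treated, then lysates were immunoblotted for p53, p21, PUMA and PARP. β-Actin served as loading control.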

[9] = Potency index, ratio of IC50 for ethacrynic acid to IC50 for test compound for cytotoxic activity against human H1299 cells assessed as inhibition of cell proliferation incubated for 72 hrs by MTT assay; format: functional
Outline: as §2

Mus musculus [10] = test: Toxic diuretic effect in 12 hrs fasted CD1 mouse assessed as increase in urine output at 10 mg/kg, ip measured 0 to 6 hrs post dose relative to untreated control; format: toxicity, organism-based; details: in vivo
Outline: (§4)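 Female CD-1 mice fasted 12 h, then given compound IP at 10 mg/kg in PEG/EtOH/H2O (54:14:32). Vehicle control group included. Mice were housed singly in metabolic cages with free access to water. Voided urine was collected in graduated tubes under the cages over 0–6 h and 6–24 h after injection.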

[11] = Potency index, ratio of IC50 for ethacrynic acid to IC50 for test compound for cytotoxic activity against human SF188 cells assessed as inhibition of cell proliferation incubated for 72 hrs by MTT assay; format: functional, SF-188
MDA-MB-231 [12] = test: Induction of ROS generation in human MDA-MB-231 cells at 20 and 40 uM incubated for 3 hrs by DCFDA staining based flow cytometry; format: functional, cell-based
Outline: (§5)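 Cells were exposed for 3 h to compound, or to 25 µM H2O2 as positive control. Where indicated, 3 mM N-acetylcysteine was given 1 h before treatment. Pellets were stained with DCF-DA for 30 min, and intracellular ROS was read as fluorescence shift by flow cytometry against untreated controls.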

HCT-116 [13] = test: Increase in cleaved PARP protein expression in wild type p53 expressing human HCT116 cells at 10 to 40 uM by Western blot method; format: functional, cell-based
Outline: as §3

[14] = Cytotoxic activity against human HCT116 cells assessed as inhibition of cell proliferation incubated for 72 hrs by MTT assay; format: functional, cell-based; details: HCT-116, 72 h
Outline: as §1

HCT-116 [15] = test: Induction of ROS generation in human HCT116 cells at 20 and 40 uM incubated for 3 hrs by DCFDA staining based flow cytometry; format: functional, cell-based
Outline: as §5

[16] = Cytotoxic activity against human SKBR3 cells assessed as inhibition of cell proliferation incubated for 72 hrs by MTT assay; format: functional, cell-based; details: SK-BR-3, 72 h
Outline: as §1

HCT-116 [17] = test: Induction of ROS generation in human HCT116 cells at 20 and 40 uM incubated for 3 hrs after pre-incubation with 3 mM NAC for 1 hr by DCFDA staining based flow cytometry; format: functional, cell-based
Outline: as §5

NCI-H1299 [18] = test: Induction of ROS generation in human H1299 cells at 20 and 40 uM incubated for 3 hrs by DCFDA staining based fluorescence microscopy; format: functional, cell-based
Outline: (§6)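 After 3 h exposure at different concentrations, DCFH-DA fluorescence was imaged by fluorescence microscopy. H2O2 (25 µM) served as positive control. In some wells, cells were pretreated with 3 mM N-acetylcysteine before compound addition.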

[19] = Potency index, ratio of IC50 for ethacrynic acid to IC50 for test compound for cytotoxic activity against human GBM10 cells assessed as inhibition of cell proliferation incubated for 72 hrs by MTT assay; format: functional
Outline: as §2

NCI-H1299 [20] = test: Induction of ROS generation in human H1299 cells at 20 and 40 uM incubated for 3 hrs after pre-incubation with 3 mM NAC for 1 hr by DCFDA staining based flow cytometry; format: functional, cell-based
Outline: as §5

[21] = biological target: Glutathione S-transferase P (Homo sapiens) (UniProt P09211); test: Inhibition of GSTP1 in human MDA-MB-231 cells assessed as reduction in GST-pi activity pre-incubated for 3 hrs followed by chlorodinitrobenzene and reduced glutathione addition by photometric assay
Mus musculus [22] = test: Toxic diuretic effect in 12 hrs fasted CD1 mouse assessed as increase in urine output at 10 mg/kg, ip measured 6 to 24 hrs post dose relative to untreated control; format: toxicity, organism-based; details: in vivo
Outline: as §4

HCT-116 [23] = test: Increase in p21'cip1 protein expression in wild type p53 expressing human HCT116 cells at 10 to 40 uM by Western blot method; format: functional, cell-based
Outline: as §3

HCT-116 [24] = test: Induction of ROS generation in human HCT116 cells at 20 and 40 uM incubated for 3 hrs after pre-incubation with 3 mM NAC for 1 hr by DCFDA staining based fluorescence microscopy; format: functional, cell-based
Outline: as §6

[25] = Cytotoxic activity against human SF188 cells assessed as inhibition of cell proliferation incubated for 72 hrs by MTT assay; format: functional, cell-based; details: SF-188, 72 h
Outline: as §1

HT-29 = test: Potency index, ratio of IC50 for ethacrynic acid to IC50 for test compound for cytotoxic activity against human HT-29 cells assessed as inhibition of cell proliferation incubated for 72 hrs by MTT assay; format: functional
Outline: as §2

MDA-MB-231 [26] = test: Potency index, ratio of IC50 for ethacrynic acid to IC50 for test compound for cytotoxic activity against human MDA-MB-231 cells assessed as inhibition of cell proliferation incubated for 72 hrs by MTT assay; format: functional
MDA-MB-231 [27] = test: Induction of ROS generation in human MDA-MB-231 cells at 20 and 40 uM incubated for 3 hrs after pre-incubation with 3 mM NAC for 1 hr by DCFDA staining based flow cytometry; format: functional, cell-based
Outline: as §5

Sequence of Glutathione S-transferase P (Homo sapiens) (P09211 2-210 limits assumed): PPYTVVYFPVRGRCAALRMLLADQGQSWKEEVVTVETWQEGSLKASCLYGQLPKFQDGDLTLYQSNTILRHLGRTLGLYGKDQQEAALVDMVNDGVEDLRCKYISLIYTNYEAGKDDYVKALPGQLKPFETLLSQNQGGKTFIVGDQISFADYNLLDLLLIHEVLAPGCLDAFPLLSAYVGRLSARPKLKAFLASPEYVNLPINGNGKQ

C=C(CC)C(=O)c1ccc(OCC(=O)N[C@@H]2[C@@H](O)[C@H](O)[C@@H](CO)O[C@H]2O)c(Cl)c1Cl
Imax [1]: 60% | Activity (MDA-MB-231 [2]): Dose-dependent effect | IC50 [3]: 15.2 µM | Ratio IC50 [4]: 3 | Activity (Mus musculus [5]): Non-toxic | Activity [6]: Dose-dependent effect | Imax (HCT-116 [7]): 58% | Activity (NCI-H1299 [8]): Active | Ratio IC50 [9]: 3 | Activity (Mus musculus [10]): Non-toxic | Ratio IC50 [11]: 3 | Activity (MDA-MB-231 [12]): Active | Activity (HCT-116 [13]): Active | IC50 [14]: 10.3 µM | Activity (HCT-116 [15]): Active | IC50 [16]: 16.1 µM | Activity (HCT-116 [17]): inactive | Activity (NCI-H1299 [18]): Active | Ratio IC50 [19]: 3 | Activity (NCI-H1299 [20]): inactive | Activity [21]: Dose-dependent effect | Activity (Mus musculus [22]): Non-toxic | Activity (HCT-116 [23]): Active | Activity (HCT-116 [24]): inactive | IC50 [25]: 12.3 µM | Ratio IC50 (HT-29): 3 | Ratio IC50 (MDA-MB-231 [26]): 3 | Activity (MDA-MB-231 [27]): inactive
